Data reported in ChEMBL document CHEMBL3272325, “Structure-activity relationships of dimeric Catharanthus alkaloids. 1. Deacetylvinblastine amide (vindesine) sulfate” (J Med Chem, 1978).

Columns and labels:
Format in all cases: functional
Conditions in all cases: route intraperitoneal
[1] = Antitumor activity against mouse Ridgeway osteogenic sarcoma cells allografted in mouse at 0.2 to 0.3 mg/kg/day, ip
Method in brief: (§1)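 Ridgeway osteogenic sarcoma and Gardner lymphosarcoma in mice, with sulfate salts given ip daily on days 1-9. Tumor growth inhibition versus controls scored in bands: +++ = 75-100%, ++ = 50-75%, ± = under 25%.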

[2] = Antitumor activity against mouse Gardner lymphosarcoma cell allografted in mouse at 0.2 to 0.3 mg/kg/day, ip; method in brief: as §1
[3] = Antitumor activity against mouse Ridgeway osteogenic sarcoma cells allografted in mouse at 1 to 2 mg/kg/day, ip
Method in brief: (§2)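 Sulfate salts given ip on days 1-9 against ROS and GLS in mice; tumor growth scored as percent inhibition versus controls (+++ = 75-100%, ++ = 50-75%, ± = under 25%).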

[4] = Antitumor activity against mouse Gardner lymphosarcoma cell allografted in mouse at 1.0 to 2.0 mg/kg/day, ip; method in brief: as §2

Row | SMILES | TGI [1] [%] | TGI [2] [%] | TGI [3] [%] | TGI [4] [%]
1 | CC[C@]1(O)C[C@H]2CN(CCc3c([nH]c4ccccc34)[C@@](C(=O)OC)(c3cc4c(cc3OC)N(C)[C@H]3[C@@](O)(C(=O)NN)[C@H](O)[C@]5(CC)C=CCN6CC[C@]43[C@@H]65)C2)C1 | 75 | 75 |  | 
2 | CC[C@]1(O)C[C@@H]2C[C@H](c3cc4c(cc3OC)N(C)[C@H]3[C@@](O)(C(N)=O)[C@H](O)[C@]5(CC)C=CCN6CC[C@]43[C@@H]65)c3[nH]c4ccccc4c3CCN(C2)C1.O=S(=O)(O)O |  |  | <25 | <25
